# This is a sample that favours compounds with a hit; in the whole collection about 1.9% have one here.
# Tn7 DDE FP: inhibitors of Tn7 peptide binding to human fibrin DD(E); P02675; FP displacement of FITC-Tn7 peptide from fibrin DD(E); 0% = median of compound wells per plate; inhibition, % at 8.3 µM; 370,000 tested, 0.13% active;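 active = inhibition above the mean of compounds falling within the control limits plus 3 SD of them, cut at about 14% in these data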;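 note: 0% = plate median of compound wells and 100% = 10 µM Aha-Tn7 peptide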
#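 Assay system: Human fibrin DD(E) protein | Medium: Tris buffer with calcium and detergent, pH 7.8 | Reagent: 0.1 µM fluorescent Tn7 | Compound dosing: Single point at 8.3 µM | Times: 10 min preincubation, 3 h with tracer, room temperature | Detection: Fluorescence polarization of the labelled Tn7 tracer | Controls: Aha-Tn7 high control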
# UHRF1 MBD2 ctr: human UHRF1 methylated DNA binding inhibitors; Q96T88; inhibition, % at 4.4 µM; 370,000 tested, 0.75% active; AID 687016; UHRF1 binding to methylated oligo, TR-FRET;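 note: UHRF1 SRA domain binding a hemimethylated CpG hairpin DNA probe; 0% = median of test compound wells and 100% = reference inhibitor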
# DDE Tn6 FP inh: disrupts Tn6 cyclic peptide binding to fibrin D-Dimer-E complex. inhibition, % at 8.3 µM. 370,000 tested, 0.21% active. Fibrin DD(E) TRITC-Tn6 fluorescence polarization displacement;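 active = inhibition above a per-campaign cutoff: mean of compounds within control limits plus 3 SD, cut at about 15% in these data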;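 note: 0% = median of all compound wells on the plate and 100% = blocking peptide control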
# TDP2 inh: blocks human TDP2 phosphodiesterase activity | O95551 | recombinant TDP2, T5PNP hydrolysis, p-nitrophenol absorbance 415 nm | inhibition, % at 12.8 µM | 370,000 tested, 0.34% active | AID 720702;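 active = inhibition above the mean of all tested compounds plus 3 SD, set per campaign, cut at about 25% in these data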;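 note: 0% = DMSO with enzyme and 100% = buffer with substrate but no TDP2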
# Target sequence (O95551 whole entry, looked up): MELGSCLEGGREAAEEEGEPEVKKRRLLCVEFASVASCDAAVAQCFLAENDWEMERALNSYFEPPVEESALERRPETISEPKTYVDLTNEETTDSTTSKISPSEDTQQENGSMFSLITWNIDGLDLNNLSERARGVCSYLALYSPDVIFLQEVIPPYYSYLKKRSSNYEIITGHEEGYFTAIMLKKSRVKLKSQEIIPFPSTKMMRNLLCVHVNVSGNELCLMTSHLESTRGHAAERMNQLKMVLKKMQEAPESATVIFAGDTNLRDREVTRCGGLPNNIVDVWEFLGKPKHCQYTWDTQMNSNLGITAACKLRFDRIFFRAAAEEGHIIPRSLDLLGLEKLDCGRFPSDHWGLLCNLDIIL
#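 Test system: human TDP2 enzyme; Input: 120 nM TDP2 per well; Buffer or medium: Mg2+-containing Tris-HCl buffer, pH 7.5; Reagent: 5 mM T5PNP; Dosing: 12.8 µM single point, 1% DMSO; Incubation: reaction 2 h, 37 °C; Detection: p-Nitrophenol epi absorbance; Read-out: % inhibition relative to enzyme-containing and enzyme-free wells; Replicates: single well per compound.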
# LEDGF integ inh: blocks HIV-1 LEDGF/p75-dependent DNA integration; AID 743269; TR-FRET IN-LEDGF/p75 DNA integration, Eu/Cy5; 370,000 tested, 0.64% active; inhibition, % at 3.7 µM;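 active = inhibition above the screen-wide mean plus 3 SD, cut at about 13% in these data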;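 note: signal is the Cy5 over europium emission ratio at 671 and 618 nm; 0% = plate median of compound wells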
# MBD2 inh: MBD2-methylated oligo binding inhibition; AID 686964; Q9UBB5; 370,000 tested, 0.31% active; TR-FRET, MBD2 binding to methylated oligonucleotide; inhibition, % at 4.4 µM; in the data active = inhibition above about 13%
# UHRF1 ctr MBD2: inhibits human UHRF1 binding to methylated oligonucleotide, MBD2 counter-screen | shares compounds with MBD2 inh | TR-FRET | inhibition, % at 4.4 µM | 1,000 tested, 25% active;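 note: UHRF1 SRA domain binding a labeled hemimethylated CpG hairpin DNA; 0% = vehicle only and 100% = reference inhibitor with vehicle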
# MBD2 confirm: MBD2-DBD methyl-DNA binding inhibition, TR-FRET confirmation; shares compounds with MBD2 inh; TR-FRET MBD2-DBD binding to methylated oligonucleotide; inhibition, % at 4.4 µM; 1,000 tested, 26% active; AID 720531; in the data active = inhibition above about 14%
# * marks the source's active call; other numbers are inactive results; / = not tested or not shown. Cut-off read from the data, not from the text of the source, unless noted: active = inhibition above about 21%; inactive = the rest.
SMILES,Tn7 DDE FP,UHRF1 MBD2 ctr,DDE Tn6 FP inh,TDP2 inh,LEDGF integ inh,MBD2 inh,UHRF1 ctr MBD2,MBD2 confirm
COC(=O)Cc1nnn2c1[C@H](C)[C@H](c1cccc(OC)c1OC)OCC2,-1,26*,3,0,11,16*,6,3
C[C@@H]1CN([C@H](C)CO)C(=O)c2cc(NS(=O)(=O)c3ccccc3)ccc2O[C@@H](C)CCCCO[C@@H]1CN(C)Cc1ccccc1,5,1,-5,-1,-6,3,/,/
CCCOc1ccc(N2C(=O)CC(N(Cc3ccco3)C(=O)CCC(=O)O)C2=O)cc1 (centres undefined),0,2,1,4,-3,16*,4,2
O=C(/C=C/c1ccc(O)c([N+](=O)[O-])c1)c1ccc2ccccc2c1,6,0,7,-4,3,44*,4,-1
Cc1cccc(N2CC(C(=O)Nc3cccc(S(=O)(=O)N4CCCCC4)c3)CC2=O)c1C (centres undefined),2,4,1,-15,0,81*,4,1
CCCc1nc2ccc(C(=O)OC)cn2c1Cc1cccc(F)c1,3,26*,-8,-5,4,17*,10,5
COc1ccc(/C=C/C(=O)OCC(=O)NCCCc2ccccc2)cc1OC,4,-2,-3,5,-2,0,/,/
COC(=O)[C@]12C[C@H](CC(=O)NCCCN3CCCC3=O)C(=O)N(Cc3ccc4c(c3)OCO4)C1=C[C@H](C(C)C)O[C@@H]2C1CC1,6,-1,4,12,-1,-4,/,/
O=C(Nc1ccc(F)cc1)OCc1cn(Cc2ccc(F)cc2)nn1,0,-2,9,-6,3,-3,/,/
COCCCN1C(=O)[C@H](CC(=O)NCCC(C)C)[C@]2(C(=O)OC)CCCCC=C12,1,2,-1,4,-1,2,/,/
O=C(O)CCCCC1CCSS1 (centres undefined),6,48*,-10,-9,1,22*,36*,16*
Cc1cc(C)cc(Cn2cc(CN3CC(N4CCCC4)CS3(=O)=O)nn2)c1 (centres undefined),-5,6,1,-14,4,-4,/,/
O=C(O)CC1CC(O)CCC1=O (centres undefined),4,4,-4,-4,-1,28*,8,1
C[C@@H]1CN([C@@H](C)CO)C(=O)CCCn2cc(nn2)CO[C@H]1CN(C)S(C)(=O)=O,2,-2,7,18,2,-6,/,/
CC1CC2(CC(C)(C(=O)CSc3nc4ccccc4s3)OC2=O)C(=O)O1 (centres undefined),-2,-1,-4,10,3,-2,/,/
CCCC1C(c2ccc(OC)cc2)C(C#N)(C#N)C2(C#N)CC1(N)NC2=O (centres undefined),0,1,7,-10,-3,5,/,/
CCCCCCCCN1C(=O)[C@@H](CC(=O)NCc2ccc(C)o2)C[C@@]2(C(=O)OC)C1=C[C@H](C1CCCC1)O[C@@H]2C,4,-1,-5,-8,1,0,/,/
COc1ccccc1-c1nnc2sc(COc3ccc(Cl)cc3Cl)nn12,2,0,6,9,-2,1,/,/
O=C(N=C1SC2CS(=O)(=O)CC2N1CCc1ccccc1)C1CCCCC1 (centres undefined),3,1,-5,4,-5,86*,6,2
Cc1cc(NCCCCCCCNc2cc(C)nc3cc([N+](=O)[O-])ccc23)c2ccc([N+](=O)[O-])cc2n1,-15,30*,-17,-21,0,21*,38*,49*
CC(C)(C)n1nc(C2CC2)c(Br)c1NC(=O)c1ccc(Cl)cc1,-6,3,-2,5,-2,-1,/,/
C/C(=N\NS(=O)(=O)c1ccc(C(C)(C)C)cc1)c1ccccc1,-3,0,-7,5,-5,7,/,/
O=C(CNC(=O)c1ccccc1)OCN1C(=O)c2ccccc2C1=O,-3,2,-4,0,-1,15*,8,4
Cc1ccc(S(=O)(=O)n2cnc3cc([N+](=O)[O-])ccc32)cc1C,-4,1,10,-3,3,14*,6,4
COC(=O)[C@]12C[C@H](CC(=O)NCC3CCCCC3)C(=O)N(Cc3ccccc3)C1=C[C@H](COCc1ccccc1)O[C@@H]2C,-7,1,-4,0,3,2,/,/
SMILES,Tn7 DDE FP,UHRF1 MBD2 ctr,DDE Tn6 FP inh,TDP2 inh,LEDGF integ inh,MBD2 inh,UHRF1 ctr MBD2,MBD2 confirm
CN(C)/C=C1\N=C(c2ccc(Cl)cc2Cl)OC1=O,-2,18,-3,-5,2,16*,7,4
Cc1cc(S(=O)(=O)NCC(c2ccccc2)c2ccccc2)ccc1-n1cnnn1,-4,18,-9,-5,4,14*,3,4
COc1cc(N(C)C)ccc1C=c1c2ccccc2n2c1cc(-c1ccccc1)[n+]2C,-1,43*,-9,10,-1,27*,62*,58*
Cc1nccn1-c1ccc(C=O)cc1,2,2,-2,-3,2,40*,0,3
COc1ccc(N(C)S(=O)(=O)c2cccc(C(=O)OCC(=O)N(C)c3ccccc3)c2)cc1,1,-2,3,5,-2,16*,9,4
CC(C)C[C@H](NC(C)(C)C(=O)NC1CCCCC1)C(=O)NCC(c1ccccc1)c1ccccc1,-5,1,1,-3,-5,21*,1,2
C=CCSC1=N/C(=C\c2ccc3c(c2)OCO3)C(=O)S1,9,3,0,7,2,0,/,/
CCc1nnc(NC(=O)CSc2nnc(CNC(=O)c3ccccc3)o2)s1,-5,1,3,-4,-1,22*,9,4
COCCn1c(CCC(=O)O)ccc1-c1cccs1,-5,0,-1,3,3,0,/,/
CCc1nnc(-n2nc(C)cc2-c2ccccc2)n1N,-5,-3,5,5,-2,-5,/,/
CCOC(=O)NC(=O)/C(C#N)=C\Nc1ccc(Cl)cc1Cl,-3,-4,-2,-2,-3,1,/,/
O=C1OCC(c2ccccc2)=C1c1ccccc1,5,21*,4,-6,4,22*,36*,38*

# Bioassay records deposited in PubChem by The Scripps Research Institute Molecular Screening Center.
